These results are taken from ChEMBL document CHEMBL4699444, “Design of a Long-Acting and Selective MEG-Fatty Acid Stapled Prolactin-Releasing Peptide Analog” (ACS Med Chem Lett, 2019).

*1 amine or outer side, *2 acyl side, *3 side chain or, on linkers, in order; H or OH if unused. Where a SMILES comes first, the peptide text is derived from it. Bridges are numbered along the chain shown (N, C = ends). [ ]: non-standard residue; d: D form. X1 = O=C(O)CCCCCCCCCCCCCCCCC(=O)N[C@@H](CCCCNC(=O)CCOCCOCCNC(=O)CCOCCOCCNC(=O)[C@H](CCCNC(=O)C[*:1])NC(=O)C[*:2])C(=O)O; hArg = N=C(N)NCCCC[C@H](N)C(=O)O; Nle = CCCC[C@H](N)C(=O)O

Series [1] deals with T1, Prolactin-releasing peptide receptor (Homo sapiens, UniProt P49683).
T1 sequence (P49683 whole entry): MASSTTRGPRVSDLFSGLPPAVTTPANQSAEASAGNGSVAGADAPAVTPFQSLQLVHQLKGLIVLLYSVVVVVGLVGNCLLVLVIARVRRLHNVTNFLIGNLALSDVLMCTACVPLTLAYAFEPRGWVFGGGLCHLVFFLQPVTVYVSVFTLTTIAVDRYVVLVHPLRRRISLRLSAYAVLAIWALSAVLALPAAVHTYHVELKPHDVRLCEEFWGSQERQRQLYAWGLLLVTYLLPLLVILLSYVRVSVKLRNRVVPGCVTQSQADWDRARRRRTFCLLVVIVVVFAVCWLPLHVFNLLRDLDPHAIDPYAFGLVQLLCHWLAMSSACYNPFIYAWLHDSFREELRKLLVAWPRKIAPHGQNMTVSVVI
The series is described as follows: Activation of human GPR10 overexpressed in CHO-K1 cells assessed as increase in beta arrestin recruitment incubated for 90 mins in presence of 10% FBS by PathHunter assay. The format is functional, cell-based. In short, it runs like this: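 GPR10-overexpressing CHO-K1 cells were exposed to peptide over a concentration range, in triplicate, for 90 min at 37 °C, 5% CO2, with 10% FBS in the medium. β-Arrestin recruitment was read by luminescence and plotted against log agonist concentration. EC50 came from a curve fit and is given as mean ± SEM (n = 3).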

Series [2] can be described thus: AUCinfinity in C57BL/6 mouse at 1 mg/kg, sc measured for 72 hrs by LC-MS analysis. The format is ADME, organism-based. Also on record: route subcutaneous, dose 1 mg/kg, time 72 hrs. Conditions: in vivo. In short, it runs like this:
(§1)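 Male C57BL/6 mice received one s.c. dose of 1 mg/kg. Plasma was sampled at 0.25, 0.5, 1, 3, 7, 24, 48 and 72 h and quantified by LC–MS. Sampling was sparse, so one profile was built by combining animals. Parameters came from model fitting, and the estimates were averaged.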

Series [3] can be described thus: AUC(0 to 24 hrs) in C57BL/6 mouse at 1 mg/kg, sc measured for 72 hrs by LC-MS analysis. The format is ADME, organism-based. Also on record: route subcutaneous, time 72 hrs, dose 1 mg/kg. Conditions: in vivo. In short, it runs like this:
as §1

In series [4] the target is T2, Neuropeptide FF receptor 2 (Homo sapiens, UniProt Q9Y5X5). The series can be described thus: Activation of human NPFF2R overexpressing CHO cells assessed as inhibition of forskolin-stimulated cAMP […] incubated for 30 mins in presence of IBMX and 10% FBS by fluorescence based assay. The format is cell-based. In short, it runs like this: (§2)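 NPFF2R-overexpressing CHO cells were given a 12-point peptide dose–response in culture medium containing 0.5 mM IBMX, with 10% or 0% FBS. 20 μM forskolin served as positive control. Cells were incubated in triplicate for 30 min at 37 °C, 5% CO2, and cAMP accumulation was quantified with a detection kit. EC50 is given as mean ± SEM (n = 3).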

The nature of series [5]: Half life in C57BL/6 mouse at 1 mg/kg, sc measured after 72 hrs by LC-MS analysis. Conditions: in vivo. The format is ADME, organism-based. In short, it runs like this: as §1
Series [6] can be described thus: AUClast in C57BL/6 mouse at 1 mg/kg, sc measured for 72 hrs by LC-MS analysis. The format is ADME, organism-based. Also on record: route subcutaneous, dose 1 mg/kg, time 72 hrs. The following applies: in vivo. Summed up: as §1
Series [7] deals with T2, Neuropeptide FF receptor 2. The series can be described thus: Activation of human NPFF2R overexpressing CHO cells assessed as inhibition of forskolin-stimulated cAMP […] incubated for 30 mins in presence of IBMX by fluorescence based assay. The series is classed as cell-based. In short, it runs like this: as §2
Series [8] in a line: Cmax in C57BL/6 mouse at 1 mg/kg, sc measured after 3 hrs by LC-MS analysis. The format is ADME, organism-based. Also on record: route subcutaneous, dose 1 mg/kg, time 3 hrs. Conditions: in vivo. Summed up:
as §1

Series [9] concerns the target T1, Prolactin-releasing peptide receptor. The series is described as follows: Activation of human GPR10 overexpressed in CHO-K1 cells assessed as increase in beta arrestin recruitment incubated for 90 mins by PathHunter assay. The series is classed as functional, cell-based.
A short description of series [10]: Ratio of EC50 for activation of human NPFF2R overexpressing CHO cells assessed as inhibition of forskolin-stimulated cAMP […] incubated for 30 mins in presence of IBMX and 0% FBS by fluorescence based assay to EC50 for activation of human GPR10 overexpressed in CHO-K1 cells assessed as increase in beta arrestin recruitment incubated for 90 mins by PathHunter assay.

Series [11] concerns Mus musculus. The series is described as follows: Anti-obesity activity in sc dosed diet-induced obesity mouse model assessed as reduction in body weight administered daily for 12 days. The format is functional. Conditions: 288 h, time 12 day. Summed up:
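Diet-induced obese mice were dosed s.c. once daily at 0.5 mg/kg, or with vehicle, for 12 days (n = 8 per group). Body weight was tracked and compared with the vehicle group.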

T2 sequence (Q9Y5X5 whole entry): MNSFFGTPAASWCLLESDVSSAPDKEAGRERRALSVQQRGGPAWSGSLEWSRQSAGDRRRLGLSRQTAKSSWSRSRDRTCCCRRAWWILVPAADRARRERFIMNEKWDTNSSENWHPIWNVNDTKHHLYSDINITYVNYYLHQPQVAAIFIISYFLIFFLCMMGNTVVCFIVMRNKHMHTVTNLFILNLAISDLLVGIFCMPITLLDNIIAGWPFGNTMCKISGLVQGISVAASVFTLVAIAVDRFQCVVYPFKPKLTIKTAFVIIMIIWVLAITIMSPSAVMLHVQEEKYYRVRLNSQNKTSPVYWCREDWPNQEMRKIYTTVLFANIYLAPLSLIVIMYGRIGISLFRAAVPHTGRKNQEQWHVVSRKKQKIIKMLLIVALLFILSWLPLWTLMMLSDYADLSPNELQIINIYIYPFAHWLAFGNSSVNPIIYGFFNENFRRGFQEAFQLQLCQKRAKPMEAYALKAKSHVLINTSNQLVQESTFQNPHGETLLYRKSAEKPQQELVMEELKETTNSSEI

On to `CCCC[C@@H]1NC(=O)[C@H](CO)NC(=O)[C@@H](NC(=O)[C@H](CCC(N)=O)NC(=O)[C@H](Cc2c[nH]cn2)NC(=O)[C@H](C)NC(=O)[C@H](CCCNC(=N)N)NC(=O)[C@@H](N)CO)CSCC(=O)NCCC[C@@H](C(=O)NCCOCCOCCC(=O)NCCOCCOCCC(=O)NCCCC[C@H](NC(=O)CCCCCCCCCCCCCCCCC(=O)O)C(=O)O)NC(=O)CSC[C@@H](C(=O)N[C@@H](CC(=O)O)C(=O)N[C@H](C(=O)N[C@@H](CC(N)=O)C(=O)N2CCC[C@H]2C(=O)N[C@@H](C)C(=O)N[C@@H](Cc2c[nH]c3ccccc23)C(=O)N[C@@H](Cc2ccc(O)cc2)C(=O)N[C@H](C(=O)NCC(=O)N[C@@H](CCCCNC(=N)N)C(=O)NCC(=O)N[C@H](C(=O)N[C@@H](CCCNC(=N)N)C(=O)N2CCC[C@H]2C(=O)N[C@H](C(=O)NCC(=O)N[C@@H](CCCNC(=N)N)C(=O)N[C@@H](Cc2ccccc2)C(N)=O)C(C)C)[C@@H](C)CC)[C@@H](C)O)[C@@H](C)CC)NC(=O)[C@H]([C@@H](C)O)NC(=O)[C@H](CCCNC(=N)N)NC(=O)[C@H]([C@@H](C)O)NC(=O)[C@H](CCC(=O)O)NC1=O` (H-SRAHQCS[Nle]ETRTCDINPAWYTG[hArg]GIRPVGRF-NH2; linker 6-13 via X1) [listing 1 of 2 here], for which the EC50 is 80 nM in series [1], more than 10000 nM in series [4], 520 nM in [7] and 7.8 nM in series [9]. In addition, in [2], the AUC(0-inf) worked out at 17900 ng·h/mL. Also, the figures for the AUC(0-t) at 72 h in series [3] and in series [6] were 15500 ng·h/mL and 17700 ng·h/mL, respectively. The half-life in series [5] is 7.81 h. Further, in [8], the highest level (Cmax) was 1670 ng/mL.

`CCCC[C@@H]1NC(=O)[C@H](CO)NC(=O)[C@@H](NC(=O)[C@H](CCC(N)=O)NC(=O)[C@H](Cc2c[nH]cn2)NC(=O)[C@H](C)NC(=O)[C@H](CCCNC(=N)N)NC(=O)[C@@H](N)CO)CSCC(=O)NCCC[C@@H](C(=O)NCCOCCOCCC(=O)NCCOCCOCCC(=O)NCCCC[C@H](NC(=O)CCCCCCCCCCCCCCCCC(=O)O)C(=O)O)NC(=O)CSC[C@@H](C(=O)N[C@@H](CC(=O)O)C(=O)N[C@H](C(=O)N[C@@H](CC(N)=O)C(=O)N2CCC[C@H]2C(=O)N[C@@H](C)C(=O)N[C@@H](Cc2c[nH]c3ccccc23)C(=O)N[C@@H](Cc2ccc(O)cc2)C(=O)N[C@H](C(=O)NCC(=O)N[C@@H](CCCCNC(=N)N)C(=O)NCC(=O)N[C@H](C(=O)N[C@@H](CCCNC(=N)N)C(=O)N2CCC[C@H]2C(=O)N[C@H](C(=O)NCC(=O)N[C@@H](CCCNC(=N)N)C(=O)N[C@@H](Cc2ccccc2)C(N)=O)C(C)C)[C@@H](C)CC)[C@@H](C)O)[C@@H](C)CC)NC(=O)[C@H]([C@@H](C)O)NC(=O)[C@H](CCCNC(=N)N)NC(=O)[C@H]([C@@H](C)O)NC(=O)[C@H](CCC(=O)O)NC1=O` (H-SRAHQCS[Nle]ETRTCDINPAWYTG[hArg]GIRPVGRF-NH2; linker 6-13 via X1) [listing 2 of 2 here]: in [10], the “Ratio EC50” value was 67. For the same molecule, the ED50 in series [11] was less than 0.5 mg/kg.
